Compound activity deposited in PubChem by several laboratories.
BB579 growth dn = growth inhibitors of yeast BB579 in restrictive medium, primary screen, yeast lifespan-shortening project, S. cerevisiae; inhibition, % at 10 µM; AID 804, 2007; 140,000 tested, 0.51% active; OD615, 48 h;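 active = inhibition above a set limit, 3 SD over the mean compound inhibition, cut at about 44% in these data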
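Material: Saccharomyces cerevisiae DeaD strain BB579, replicative lifespan model yeast; buffer or medium: CSMM-D restrictive synthetic medium containing dextrose (glucose); compound: 10 µM single dose, DMSO 0.25%; timing: 48 h compound exposure at 30 °C after 4 h preincubation; signal: turbidity as optical density at 615 nm; benchmarks: positive control amphotericin B 10 µg/mL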
Measles CPE = compounds protecting cells from measles virus cytopathic effect, primary screen, measles RdRp inhibitor project, single point, MLSMR library, absorbance. Measles virus-infected cells, CPE protection. protection (pct of control), % at 4 µM. 140,000 tested, 1.5% active. AID 841, 2007; in the data active = protection mostly above about 24%, no sharp cut-off; inactive = mostly below about 26%
Yeast lifespan up = compounds extending yeast replicative lifespan, primary screen, S. cerevisiae, OD615; S. cerevisiae growth with nicotinamide; deaD strain in restrictive glucose medium; 130,000 tested, 0.68% active; inhibition of the nicotinamide effect, % at 10 µM;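 active = inhibition above a set limit, placed 3 SD over the median of all compounds, cut at about 26% in these data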;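 also: 0% = nicotinamide-treated wells and 100% = cells grown without nicotinamide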
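Assay system: DeaD-strain S. cerevisiae. Medium: CSMM-D glucose medium, restrictive. Reagent: nicotinamide, 1.5 mM, co-present with compound. Compound: 10 µM single point, 0.25% DMSO. Schedule: culture preincubation 4 h, compound exposure 48 h, both 30 °C. Detection: absorbance at 615 nm.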
RAM inhibit = inhibitors of the yeast RAM network, primary screen, dse1pr::URA3 reporter, 5-FOA selection. S. cerevisiae dse1pr::URA3 reporter, 5-FOA growth OD615, 2 d; analog-sensitive cbk1-as2 kinase mutant strain. 190,000 tested, 1.8% active. inhibition, % at 50 µM;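 active = inhibition above a set limit, 3 SD over mean compound inhibition, cut at about 8.4% in these data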;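 also: 0% = DMSO-only wells with no growth and 100% = 10 µM 1-NA-PP1 full growth; inhibition rescues growth on 5-FOA so higher OD means more RAM inhibition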
WT yeast gro inh = growth inhibition of WT strain, primary screen, mitochondrial fusion inhibitor project, WT and mutant strains, chemical genetic | mitochondrial fusion phenotypic screen | inhibition, % at 10 µM | 190,000 tested, 2.1% active; in the data active = inhibition above about 58%; tested in S. cerevisiae
DAT uptake mod = changed hDAT dopamine uptake under cocaine IC80, either direction, primary screen, cocaine antagonist project, cell-based, LLC-PK1 hDAT, [14C]-dopamine uptake, MLSMR; Sodium-dependent dopamine transporter (Homo sapiens), Q01959; LLC-PK1 hDAT cells, [14C]-dopamine uptake with cocaine IC80; actives deviate in either direction; B-score at 10 µM; 110,000 tested, 1.3% active; AID 449768, 2010;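 active = Z score or B-score, a plate-position-corrected score, falls beyond the plate's 99.7% confidence bounds, in either direction; inactive = both scores lie inside the 99.7% bounds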;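 also: scored against the spread of the other compound wells on the same plate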
Target sequence (Q01959 whole entry, looked up): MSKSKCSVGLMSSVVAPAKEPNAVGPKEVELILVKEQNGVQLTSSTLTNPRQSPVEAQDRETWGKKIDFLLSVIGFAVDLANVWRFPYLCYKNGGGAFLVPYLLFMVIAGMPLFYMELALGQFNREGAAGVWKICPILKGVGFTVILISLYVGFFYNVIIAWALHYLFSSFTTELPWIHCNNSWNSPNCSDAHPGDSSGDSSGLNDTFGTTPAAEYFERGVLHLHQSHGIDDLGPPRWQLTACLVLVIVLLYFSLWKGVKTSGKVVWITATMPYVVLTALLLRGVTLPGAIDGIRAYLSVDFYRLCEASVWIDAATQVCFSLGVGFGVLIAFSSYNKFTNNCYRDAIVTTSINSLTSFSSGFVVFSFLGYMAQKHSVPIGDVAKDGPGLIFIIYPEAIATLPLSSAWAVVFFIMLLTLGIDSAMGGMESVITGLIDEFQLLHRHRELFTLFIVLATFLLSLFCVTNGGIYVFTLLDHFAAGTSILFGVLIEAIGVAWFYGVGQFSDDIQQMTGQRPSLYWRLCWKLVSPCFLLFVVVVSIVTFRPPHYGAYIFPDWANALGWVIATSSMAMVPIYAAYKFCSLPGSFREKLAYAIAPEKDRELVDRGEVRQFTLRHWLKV
An asterisk follows results filed as active. This is a sample that favours compounds with a hit; in the whole collection about 6.1% have one here.

What do the screens show for `Cc1cc(C(=O)OCC(=O)Nc2ccc(F)cc2F)c(C)o1`?
BB579 growth dn: -54; Measles CPE: 37*; Yeast lifespan up: -8; RAM inhibit: 4; WT yeast gro inh: 25; DAT uptake mod: 0.79

How did CCCc1cc(=O)[nH]c(SCC(=O)NC)n1 do in these assays?
BB579 growth dn: 2; Measles CPE: 5; Yeast lifespan up: -7; RAM inhibit: 0; WT yeast gro inh: -6; DAT uptake mod: 0.00092

Results for COc1ccc(C(=O)N/N=C/c2cccc3cccnc23)cc1 ?
BB579 growth dn: -5; Measles CPE: 6; Yeast lifespan up: -12; RAM inhibit: 1; WT yeast gro inh: 1

What do the screens show for `CCCc1nc2ccc(NC(=O)NCCC(=O)OCC)cc2c(=O)n1Cc1ccc(Cl)cc1`?
BB579 growth dn: 5; Measles CPE: 3; RAM inhibit: 2; WT yeast gro inh: -7; DAT uptake mod: -0.09

Results for CC1CCc2nc3sc4c(c3c(N)c2C1)CCCC4 (stereo not given) ?
BB579 growth dn: -47; Measles CPE: 7; Yeast lifespan up: 5; RAM inhibit: 3; WT yeast gro inh: 28

Results for CCOC(=O)CSc1nnc(CSc2nc3sc4c(c3c(=O)[nH]2)CCCC4)n1-c1ccccc1 ?
BB579 growth dn: -18; Measles CPE: 2; Yeast lifespan up: -14; RAM inhibit: 4; WT yeast gro inh: 7; DAT uptake mod: 1.9*

How did COc1ccc(S(=O)(=O)N2CCN(c3cccc(C)c3C)CC2)cc1 do in these assays?
BB579 growth dn: -37; Measles CPE: 9; Yeast lifespan up: -9; RAM inhibit: 8.4*; WT yeast gro inh: 48; DAT uptake mod: -0.35

Results for N#CC(C#N)=CC1=C2OC(c3ccccc3)=CC(c3ccccc3)=C2CCC1 ?
BB579 growth dn: -61; Measles CPE: 15; Yeast lifespan up: 0; RAM inhibit: 10*; WT yeast gro inh: 8; DAT uptake mod: -0.96

What do the screens show for `CC(=O)N1C(=O)/C(=C2\SC(=S)N(NS(=O)(=O)c3ccc(C)cc3)C2=O)c2ccccc21`?
RAM inhibit: 11*; WT yeast gro inh: 7

What do the screens show for `CC(=O)C1=C(O)C(=O)N(CCCn2ccnc2)C1c1ccc(Br)cc1` (stereo not given)?
RAM inhibit: 1; WT yeast gro inh: 16

Results for CSc1nc(-c2ccc(F)cc2)cc(=O)[nH]1 ?
BB579 growth dn: 6; Measles CPE: 3; Yeast lifespan up: -5; RAM inhibit: 1; WT yeast gro inh: -5

Results for CS(=O)(=O)c1ccc(Sc2nc3ccccc3[nH]2)c([N+](=O)[O-])c1 ?
BB579 growth dn: -27; Measles CPE: 1; Yeast lifespan up: -18; RAM inhibit: 2; WT yeast gro inh: 6; DAT uptake mod: -0.48

How did Cc1cc(N/N=C2/CCCc3ccccc32)nc2ccccc12 do in these assays?
RAM inhibit: 0; WT yeast gro inh: 68

How did CC1=NN(C(N)=S)C(=O)C1N=Nc1ccccc1 (stereo not given) do in these assays?
RAM inhibit: 2; WT yeast gro inh: 70*

How did Cc1ccc2c(CC(=O)Nc3cccc(S(=O)(=O)N4CCOCC4)c3)coc2c1 do in these assays?
RAM inhibit: 3; WT yeast gro inh: 14

How did CCCCN(C(=O)c1ccc2c(c1)OCO2)c1ccccc1 do in these assays?
RAM inhibit: -1; WT yeast gro inh: 24

Results for c1ccc2[nH]c(SN3CCOCC3)nc2c1 ?
BB579 growth dn: -49; Measles CPE: 1; Yeast lifespan up: -17; RAM inhibit: 1; WT yeast gro inh: -10; DAT uptake mod: 0.6

How did S=c1[nH]nc(-c2ccccc2)n1/N=C/c1ccc(-c2ccccc2Cl)o1 do in these assays?
BB579 growth dn: -4; Measles CPE: 70*; Yeast lifespan up: -1; RAM inhibit: 1; WT yeast gro inh: 58*

What do the screens show for `CSc1nsc2nc(=O)c(/C=C3\C(C)=Nc4ccc(C)cc43)c(N)n12`?
RAM inhibit: 9.3*; WT yeast gro inh: 23

How did COC(=O)C(CC(=O)c1ccc(Cl)cc1)c1ccc(C(C)C)cc1 (stereo not given) do in these assays?
BB579 growth dn: -31; Measles CPE: 18; Yeast lifespan up: 9; RAM inhibit: 1; WT yeast gro inh: 70*; DAT uptake mod: 0.7

How did Cc1c(NC(=O)CN2C(=O)NC3(CCC(C)CC3)C2=O)c(=O)n(-c2ccccc2)n1C (stereo not given) do in these assays?
RAM inhibit: 1; WT yeast gro inh: 11

How did CCOC(=O)CSc1nc2c(sc(=S)n2-c2ccccc2OC)c(=O)n1Cc1ccco1 do in these assays?
BB579 growth dn: -25; Measles CPE: 26; Yeast lifespan up: -3; RAM inhibit: 5; WT yeast gro inh: 20; DAT uptake mod: -4.3*

How did COc1ccc2c(=O)c3c(=O)n(Cc4ccco4)c(-c4ccco4)nc3oc2c1 do in these assays?
BB579 growth dn: -66; Measles CPE: 6; Yeast lifespan up: 75*; RAM inhibit: -1; WT yeast gro inh: 5; DAT uptake mod: 1

How did O=C(Nc1ccc(Cl)cc1)Nc1ccc(S(=O)(=O)Nc2ncccn2)cc1 do in these assays?
RAM inhibit: 5; WT yeast gro inh: -18

How did COc1ccc(CC(=O)N2CCOCC2)cc1OC do in these assays?
BB579 growth dn: -1; Measles CPE: 8; Yeast lifespan up: -18; RAM inhibit: 2; WT yeast gro inh: 87*; DAT uptake mod: -0.65

How did COc1cc(/C=N/NC(=O)Cc2ccccc2)ccc1Oc1ccc([N+](=O)[O-])cc1[N+](=O)[O-] do in these assays?
BB579 growth dn: -58; Measles CPE: 43*; Yeast lifespan up: -3; RAM inhibit: 1; WT yeast gro inh: 2

Results for Cc1cccc2cc(CN(CC3CCCO3)C(=O)c3cnccn3)c(=O)[nH]c12 (stereo not given) ?
BB579 growth dn: -43; Measles CPE: 14; Yeast lifespan up: -8; RAM inhibit: 0; WT yeast gro inh: 12; DAT uptake mod: 0.66

How did CN1c2ccccc2C(C)(C)C12CC(c1cccc(S(=O)(=O)N3CCCC3)c1)=NO2 (stereo not given) do in these assays?
BB579 growth dn: 5; Measles CPE: 54*; Yeast lifespan up: 2; RAM inhibit: 2; WT yeast gro inh: 5

How did C/C(=N/NC(N)=S)c1ccc(Br)s1 do in these assays?
RAM inhibit: 0; WT yeast gro inh: -3
